Compounds with a hit are over-represented: about 4.3% of the library has one in this group of screens.
SR-BI DiI-HDL act – SR-BI HDL lipid transfer activation; CHO ldlA[mSR-BI] cells, DiI-HDL uptake fluorescence, 3 h; 100 = double the neutral-control signal; activation, % at 12.5 µM; 0.096% of 320,000 active; AID 504775;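 active = mean replicate activation of at least 60% and every replicate at or above 60%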;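 also: 0% = median plate neutral-control signal and 100% = twice that signal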
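Material: SR-BI-overexpressing, LDLR-lacking CHO cells; schedule: compound exposure 3 h, 37 °C; reagent: DiI-labelled HDL at 10 µg/mL final; technique: bottom-read fluorescence, 550/595 nm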
Yeast superoxide – caloric restriction mimetics inhibiting age-related superoxide in yeast | S. cerevisiae aged cells, superoxide DHE fluorescence; active compounds read low | superoxide response (% of plate mean), % at 10 µM | 0.18% of 330,000 active;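 active = superoxide response under a set limit, about three screen SD below normal, cut at about 65% in these data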;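 also: yeast aged for seven days with compound at 30 °C before DHE staining; 100% = average MFI of all compound-treated wells on the plate with controls excluded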
SR-BI DiI inh – blocks mouse SR-BI lipid uptake from DiI-HDL; Q61009; ldlA[mSR-BI] CHO cells, DiI-HDL uptake fluorescence, 3 h; inhibition, % at 12.5 µM; 0.96% of 320,000 active; AID 488896;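 active = mean replicate inhibition of at least 70% and a set share of replicates each scoring 70 or more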;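 also: 0% = median of neutral control wells and 100% = median of positive control wells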
AHR activator – human AHR activation; 2.5% of 320,000 active; AHR-responsive luciferase reporter cells, luminescence; activation, % at 5 µM; AID 2796; P35869; in the data active = activation above about 47%;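 also: 0% = vehicle wells and 100% = reference agonist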
SMARCA2 act – SMARCA2 function activation, primary screen; activation, % at 9.1 µM; MG213 cells, MMTV-luciferase reporter, dexamethasone, overnight; 1% of 370,000 active; in the data active = activation above about 7.8%;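 also: 0% = vehicle wells and 100% = reference activator wells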
Hep lipid drop – modulators of hepatic lipid droplet formation; inhibition, % at 6.5 µM; AML12 mouse hepatocytes, oleate lipid droplets, BODIPY imaging; 0.4% of 240,000 active;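 active = lipid droplet intensity inhibited by at least 50%, with more than 500 cells counted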
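System: AML12 hepatocytes (mouse). Probe or stimulus: oleic acid at 100 µM to induce lipid droplet formation. Times: overnight treatment with compound plus oleate. Detection: Image-based BODIPY and DAPI two-channel analysis. Evaluation: percent inhibition of filter-corrected integrated lipid droplet intensity per well.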
An asterisk follows results filed as active; . = no result shown.

SMILES	SR-BI DiI-HDL act	Yeast superoxide	SR-BI DiI inh	AHR activator	SMARCA2 act	Hep lipid drop
Nc1nc2c(ncn2[C@@H]2O[C@H](C(=O)NCC3CCCCC3)[C@@H](O)[C@H]2O)c(=O)[nH]1	.	.	.	.	-6	.
COc1cccc(NC(=O)c2ccc(NS(=O)(=O)c3cccs3)cc2)c1	-77	.	77*	.	1	.
O=[N+]([O-])c1ccc(NC(=S)N2CCN(c3ccccc3)CC2)cc1	75*	113	-75	-1	1	1
CCCNc1nc(Nc2ccc(C)c(Cl)c2)c2cnn(C)c2n1	-39	97	39	64*	-1	-18
CC(C)/C=C1\CCc2c([nH]c3ccccc23)C1=O	-3	107	3	57*	0	9
CCN(CC)C(=O)C1CCCN(c2ccc([N+](=O)[O-])cc2/C=N/NC(=O)c2cccc([N+](=O)[O-])c2)C1 (configuration not stated)	-90	76	90*	1	-3	.
Cc1[nH]c2ccccc2c1CC(=O)Nc1ccc(Nc2cccnc2)c(-c2ccc(C(C)(C)C)cc2)c1	.	.	.	.	-5	.
O=[N+]([O-])c1ccccc1/C=C/C=N/Nc1nc(N2CCCCC2)nc(N2CCCCC2)n1	-79	86	79*	2	-2	-7
CN(C)CCNC(=O)c1cccc(-c2cnc3c(NC=O)cc(-c4ccc(F)cc4)cn23)c1	.	.	.	.	5	.
O=C(NNC(=O)c1cc2ccccc2cc1O)Nc1ccc(Br)cc1	.	109	8	5	-1	12
Cc1nc2ccc(C(=O)N3CCN(C(=O)OCc4ccccc4)CC3)cc2n1C1CCCC1	.	.	.	.	-6	.
CC(=O)c1c(C)[nH]c(C(=O)OCc2csc(CC(=O)Nc3ccccc3C)n2)c1C	-73	85	73*	4	-4	.
O=C(NCc1ccccc1)[C@@H]1CCCN1C(=O)[C@H]1CCCN1C(=O)C1CCCCC1	.	.	.	.	0	.
Cc1[nH]n(-c2ccccc2)c(=O)c1N=Nc1c(Cl)cccc1Cl	17	114	-17	10	.	1
COc1cc(C(=O)OCCCN2CCCN(CCCOC(=O)c3cc(OC)c(OC)c(OC)c3)CC2)cc(OC)c1OC	-81	117	81*	-3	-1	.
O=C(N/N=C/c1ccccc1)c1ccc(CN2C(=O)c3cccc4cccc2c34)cc1	-7	91	7	13	-5	-1
NS(=O)(=O)c1ccc(Nc2nc(-c3ccc(O)cc3O)cs2)cc1	-7	93	7	7	0	0
COc1ccc(-c2cc3cc(F)ccc3cn2)cc1	-34	96	34	51*	2	.
O=C(C1CCN(c2ncnc3c2sc2cccc(F)c23)CC1)N1CCN(Cc2ccccc2)CC1	.	.	.	.	-2	.
COc1cccc(CN2CCN(C(=O)c3ccc(-c4ccccc4)cc3)CC2)c1OC	-9	98	9	4	0	-4
Cc1ccc(C2=NS(=O)(=O)N(C)C(C(=O)Nc3cc(C)n(CC(=O)N4CCC(C)CC4)n3)=C2)cc1	-86	136	86*	1	-1	-3
CCC1=[N+](CC(=O)c2ccc(Br)cc2)CCn2c(C)ccc21	-17	105	17	73*	4	-23
COc1cc2c(cc1NC(=O)c1cccc(Br)c1)CCCC2	-73	90	73*	18	1	.
Cc1onc(-c2c(Cl)cccc2Cl)c1C(=O)NCCc1ccc(S(N)(=O)=O)cc1	18	94	-18	-1	2	-8
c1ccc2c(c1)Nc1cc3ccccc3cc1S2	-9	95	9	60*	4	-8
Clc1ccc2c(NCc3ccccn3)ncnc2c1	-2	95	2	59*	1	-22
COc1ccc(C(=O)N/N=C/c2ccc(N3CCOCC3)o2)cc1OC	19	102	-19	11	0	-6
O=C(NNC(=O)c1cc2cc3ccccc3nc2s1)c1cccc(C(F)(F)F)c1	-7	106	7	48*	-3	.
